Rows were chosen to be rich in hits. Some 2.6% of all compounds tested hit in one or more screens of this group.
Wnt act: Wnt/beta-catenin pathway activators, primary screen, cell-based, plate reader, single point; actives 1.2% (n = 300,000); Wnt/beta-catenin reporter cell assay, activator; activation, % at 9.35 µM; in the data active = activation above about 30%, passing the limit was not always enough; inconclusive = no clear call, values can overlap the other calls;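 also: 0% = neutral control wells and 100% = positive control wells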
XiGFP reactiv: activators of inactive X chromosome reactivation, primary screen, imaging, XiGFP fibroblasts, GFP high-content imaging, set 2. XiGFP mouse fibroblasts, % GFP-positive cells imaging, 3 d; cells co-treated with 5-aza-dC sensitizer; scaled so ellipticine positive control = 100%. actives 0.055% (n = 360,000). activation, % at 7.58 µM. AID 743238, 2013;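 active = mean normalized replicate activation at least 10% and every replicate at or above 10%; inconclusive = only one of the two criteria met; inactive = mean below 10% and not all replicates reach 10%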;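 also: 0% = median of on-plate neutral control wells and 100% = ellipticine 6 µM median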
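Assay system: SV40-immortalized XiGFP fibroblast cells, line 68-5-11; buffer or medium: DMEM plus 5-aza-dC sensitizer; compound: one concentration, pinned; timing: compounds 3 days, fix/stain 15 min at room temperature; benchmarks: positive control ellipticine, 6 µM final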
Vif imaging: HIV Vif self-association inhibitors, primary screen, imaging, HEK293T, single point; inhibition, % at 7.49 µM; HEK293T cells, Vif self-association by quenched fluorescence, 24 h; AID 602346, 2012; actives 0.35% (n = 340,000); in the data active = inhibition above about 50%, passing the limit was not always enough; inconclusive = no clear call, values can overlap the other calls; inactive = below about 31%
MITF TRPM1 HTS: activators of MITF-driven TRPM1 promoter reporter, primary screen, cell-based, SK-MEL-5, luciferase, single point; SK-MEL-5 TRPM1-promoter luciferase, 24 h; % of positive control, neutral wells = 0; activation, % at 12.5 µM; actives 0.75% (n = 300,000);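 active = mean activation of at least 80% with every replicate also reaching 80%; inconclusive = mean reaches 80% but some replicate falls short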;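 also: 0% = neutral control wells and 100% = parthenolide positive control wells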
esBAF inh: Bmi1 luciferase reporter increase in mESCs, primary screen, esBAF inhibitor project, mouse ES cells, Bmi1 luciferase knock-in, single point; 24 h; 100% = twice the neutral-well signal; reporter increase, % at 12.5 µM; actives 2% (n = 350,000); in the data active = activation above about 40%; inconclusive = no clear call, values can overlap the other calls;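 also: 0% = median of the plate's neutral control wells and 100% = double that signal; a rise in the Bmi1 reporter signal indicates esBAF inhibition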
* = called active by the depositor; ? = inconclusive; nt = not tested or not shown.

SMILES | Wnt act | XiGFP reactiv | Vif imaging | MITF TRPM1 HTS | esBAF inh
Cc1ccc(C(=O)O/N=C(\N)c2ccc(Br)cc2)cc1 | nt | nt | 39.3 | 88.7* | 81.9*
Cc1noc(C)c1S(=O)(=O)N(C)C[C@H]1Oc2ccc(NC(=O)C3CC3)cc2CC(=O)N([C@@H](C)CO)C[C@H]1C | nt | 0.1 | nt | nt | 2.2
N/C(=N\OC(=O)CSc1ccccc1)c1ccc([N+](=O)[O-])cc1 | 39.0* | 0.0 | -9.8 | 24.8 | nt
Cc1cc(N2CCN(C(=O)c3ccco3)CC2)n2ncc(-c3ccccc3)c2n1 | -0.4 | nt | -10.2 | nt | 49.8*
COc1ccc(NC2CC(=O)N(C(C)C)C2=O)cc1 (configuration not stated) | -1.8 | nt | 9.6 | 68.6 | 59.6*
C[C@@H]1CN([C@H](C)CO)C(=O)c2cc(-c3ccc(C#N)cc3)cnc2O[C@H]1CN(C)CC1CCCCC1 | nt | -0.8 | nt | nt | -5.3
COc1ccc(C2=NN(C(C#N)c3ccc(OC)c(OC)c3)C(c3ccccc3)C2)cc1 (configuration not stated) | 61.0* | nt | 3.9 | 62.1 | 50.6*
O=C(NC1CCCCC1)c1ccc(-c2cn[nH]c2)c2ccoc12 | 2.7 | 0.0 | 8.7 | nt | 53.1*
COc1ccc(NC(=O)c2ccc3c(c2)n(C)c(=O)n3C)cc1 | -0.4 | -0.1 | nt | -12.5 | 14.7
Nn1c(SCc2c(F)cccc2F)nnc1-c1ccccn1 | 43.0* | -0.1 | -4.2 | nt | ?
CC(=O)N1N=C(c2ccc(C)cc2)CC1c1ccc2c(c1)OCO2 (configuration not stated) | ? | 0.0 | 3.3 | nt | 100.2*
COc1ccc2c3c([nH]c2c1)[C@@H](CO)N(C(=O)c1ccncc1)CC31CCN(C(=O)Nc2cccc(F)c2)CC1 | nt | 0.3 | nt | nt | nt
COc1ccccc1-c1ccc2c(c1)[C@H]1[C@H](CCN1S(=O)(=O)c1ccccc1F)[C@H](CO)N2 | nt | 0.0 | nt | nt | 2.0
CC(Sc1nncn1C)C(=O)Nc1ccc(N2CCCCC2)cc1 (configuration not stated) | 33.7* | 0.1 | 0.0 | 6.2 | 33.7
COc1cccc(NC(=O)N[C@@H]2C=C[C@@H](CC(=O)N3CCCCC3)O[C@@H]2CO)c1 | nt | 0.3 | nt | nt | nt
CCc1nnc(NC(=O)CSc2ccc(-c3ccc(-n4cccn4)cc3)nn2)s1 | 28.4 | 0.0 | ? | 81.7* | nt
CC(C)=CC(=O)Nc1nnc(-c2ccccc2)s1 | 20.8 | nt | nt | 53.2 | 13.0
CCCN(C)C[C@@H]1OCCCC[C@@H](C)Oc2ccc(NS(=O)(=O)c3cn(C)cn3)cc2C(=O)N([C@@H](C)CO)C[C@@H]1C | nt | 0.0 | nt | nt | 0.4
C(=N\Nc1nc(-c2ccccc2)cs1)/c1cccnc1 | 21.8 | nt | -9.9 | 75.0 | 62.6*
O=C(C[C@H]1CC[C@H](NC(=O)CN2CCOCC2)[C@@H](CO)O1)NCc1cccc(F)c1 | nt | 0.2 | nt | nt | 3.6
C[C@@H]1CN([C@@H](C)CO)C(=O)Cc2cc(NC(=O)Cn3cnnn3)ccc2O[C@H]1CN(C)Cc1ccc(C(=O)Nc2ccccc2N)cc1 | nt | 0.0 | nt | nt | nt
O=C(Nc1ccsc1C(=O)O)c1ccc(Cl)cc1 | 15.4 | 0.0 | -6.6 | 14.6 | 60.6*
COc1cc(OC)cc(-c2cc3cc4c(cc3cn2)OCO4)c1 | nt | nt | 2.2 | 31.1 | -15.8
CN1CCC(=O)N(CCSc2ccc(Br)cc2)CC1 | -0.4 | 0.1 | nt | 33.3 | 13.3
O=C(c1ccc2c(c1)OCO2)N1CC(=O)N2[C@@H](CO)[C@H](c3ccc(C#CCC4CCCC4)cc3)[C@@H]2C1 | nt | 0.2 | nt | nt | nt
SMILES | Wnt act | XiGFP reactiv | Vif imaging | MITF TRPM1 HTS | esBAF inh
O=C(CSc1ccc(-c2nc3ccccc3[nH]2)cn1)Nc1ccc2c(c1)OCCO2 | nt | nt | 55.0* | 146.3* | 46.2*
Oc1ccc(C2C(c3ccccc3)=NN=C(c3ccccc3F)N2O)c(O)c1 (configuration not stated) | nt | nt | 1.7 | -0.6 | nt
CSc1nnc(NC(=O)c2ccc(S(=O)(=O)N(C)C)cc2)s1 | 39.9* | 0.1 | 0.0 | 5.0 | nt
COc1ccccc1C(=O)NC(=O)Nc1cccc(Cl)c1 | 42.5* | 0.2 | 6.7 | 45.8 | -1.8
COc1ccc(-c2cc(=O)c3ccc(O)cc3o2)cc1OC | -1.6 | nt | 5.5 | nt | 20.6
COc1ccc(OCC(=O)Nc2nc3ccccc3[nH]2)cc1 | nt | nt | 2.3 | 54.9 | 48.9*
CC(C)(C)C(=O)O/N=C(\N)c1ccc(Br)cc1 | 4.0 | 0.0 | 0.1 | 22.6 | nt
O=C1NC(c2ccccn2)Nc2sc3c(c21)CCC3 (configuration not stated) | nt | nt | -2.7 | ? | 66.1*
Cc1ccnc(NC(=O)c2ccc(OCC3CCCO3)cc2)c1 (configuration not stated) | 34.8* | 0.2 | -4.6 | -23.0 | nt
CC(=O)N(C)C[C@@H]1Oc2ccc(NC(=O)NC(C)C)cc2CC(=O)N(C)C[C@@H]1C | nt | 0.2 | nt | nt | nt
Cc1ccc(/C=C(\C#N)C(=O)Nc2ccccn2)o1 | 19.9 | 0.0 | 5.7 | 103.2* | 62.8*
NNC(=O)c1ccc(COc2ccc3c(c2)CCC3)cc1 | 11.0 | 0.0 | -24.6 | 16.9 | nt
COc1ccc2nc3oc(C(=O)N4CCN(c5cccc(Cl)c5)CC4)cc3cc2c1 | nt | nt | nt | -5.0 | 5.5
C[C@@H]1CN([C@H](C)CO)C(=O)c2cc(NC(=O)Cc3cn(C)c4ccccc34)ccc2O[C@@H]1CN(C)Cc1ccc(-c2ccccc2)cc1 | nt | 0.0 | nt | nt | -8.7
C=CCNC(=S)NC(=O)c1oc2ccccc2c1C | -0.6 | 0.0 | 2.1 | 30.8 | 25.9
COc1ccc2c3c(n(C)c2c1)[C@@H](CO)N(Cc1ccccc1OC)CC31CCN(CC2CC2)CC1 | nt | 0.0 | nt | nt | nt
CC(C)n1c(/C=C/c2ccccc2)nc2ccccc21 | 21.2 | 0.1 | -7.0 | 53.1 | 50.9*
CCOC(=O)C1=NN(c2ccc(Cl)cc2)C(=O)C1 | 64.8* | -0.3 | -3.8 | 145.1* | nt
O=c1cc(-c2ccco2)oc2ccc(Cl)cc12 | nt | nt | 8.9 | 49.2 | 20.1
N#Cc1ccc(CSc2nnc(-c3ccccn3)n2-c2ccccc2)cc1 | -1.5 | nt | 4.3 | -1.9 | -1.1
O=C(c1cnccn1)N1CC2(C1)[C@H](c1ccccc1)[C@@H](CO)N2C(=O)c1ccccc1 | nt | 0.0 | nt | nt | nt
Cc1ccc2oc(C(=O)Nc3nnc(C)s3)c(C)c2c1 | 57.5* | nt | nt | 43.6 | 65.1*
COc1ccc(C=C2CS(=O)(=O)CC(=Cc3ccc(OC)cc3)C2=O)cc1 | -8.7 | 0.9 | 111.6* | nt | 0.9
CCOCCCNC(=O)C(c1ccc(C)cc1)N(Cc1cccs1)C(=O)c1ccccn1 (configuration not stated) | -1.3 | 26.2* | -6.5 | 5.0 | nt
CC(C)NC(=O)NCC[C@@H]1CC[C@H](NC(=O)c2ccc(F)cc2)[C@H](CO)O1 | nt | 0.6 | nt | nt | 1.3

High-throughput results: PubChem, Broad Institute
